Laboratory results as given in ChEMBL document CHEMBL1156534, “Hemopressin is an inverse agonist of CB1 cannabinoid receptors” (Proc Natl Acad Sci U S A, 2007).
Calls of active or inactive are those of the source. The rule behind the calls is not given here.

What was measured:
[1] = molecular target: Beta-2 adrenergic receptor (Homo sapiens) (UniProt P07550); assay: Antagonist activity at beta2 adrenergic receptor expressed in SKNSH cells at 100 nM by ELISA relative to control; type: functional, cell-based; set-up: scale not given: the % may be the effect or the level left
[2] = molecular target: Cannabinoid receptor 1 (Rattus norvegicus) (UniProt P20272); assay: Antagonist activity at Long-Evans rat striatal membrane CB1 receptor assessed as blockade of Hu210-mediated decrease in adenylate cyclase activity; type: functional
Method in brief: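 Membranes (10 μg) came from striatum (CB1) or spleen (CB2). They were tested in GTPγS-binding or adenylyl cyclase assays with Hu-210 and test ligand (0–1 μM), or with Hu-210 curves with or without 10 μM peptide; a 1 μM single-point combination was also used. Mean ± SE of triplicates.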

[3] = molecular target: Mu-type opioid receptor (Homo sapiens) (UniProt P35372); assay: Antagonist activity at mu opioid receptor expressed in SKNSH cells assessed as blockade of DAMGO-induced increase in antibody recognition at 100 nM by ELISA relative to control; type: functional, cell-based; set-up: scale not given: the % may be the effect or the level left
Mu-type opioid receptor (Homo sapiens), sequence (P35372 whole entry): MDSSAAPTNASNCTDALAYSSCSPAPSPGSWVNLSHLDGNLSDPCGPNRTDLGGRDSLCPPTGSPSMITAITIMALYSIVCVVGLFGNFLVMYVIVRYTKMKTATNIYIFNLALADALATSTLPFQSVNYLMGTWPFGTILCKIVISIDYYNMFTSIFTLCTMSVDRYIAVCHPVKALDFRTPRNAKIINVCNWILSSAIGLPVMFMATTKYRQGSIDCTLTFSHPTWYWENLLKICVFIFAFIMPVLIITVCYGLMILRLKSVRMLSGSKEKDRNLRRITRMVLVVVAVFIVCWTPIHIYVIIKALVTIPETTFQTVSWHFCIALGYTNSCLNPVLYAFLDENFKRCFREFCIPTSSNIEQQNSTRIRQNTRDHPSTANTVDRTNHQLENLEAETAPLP

Cannabinoid receptor 1 (Rattus norvegicus), sequence (P20272 whole entry): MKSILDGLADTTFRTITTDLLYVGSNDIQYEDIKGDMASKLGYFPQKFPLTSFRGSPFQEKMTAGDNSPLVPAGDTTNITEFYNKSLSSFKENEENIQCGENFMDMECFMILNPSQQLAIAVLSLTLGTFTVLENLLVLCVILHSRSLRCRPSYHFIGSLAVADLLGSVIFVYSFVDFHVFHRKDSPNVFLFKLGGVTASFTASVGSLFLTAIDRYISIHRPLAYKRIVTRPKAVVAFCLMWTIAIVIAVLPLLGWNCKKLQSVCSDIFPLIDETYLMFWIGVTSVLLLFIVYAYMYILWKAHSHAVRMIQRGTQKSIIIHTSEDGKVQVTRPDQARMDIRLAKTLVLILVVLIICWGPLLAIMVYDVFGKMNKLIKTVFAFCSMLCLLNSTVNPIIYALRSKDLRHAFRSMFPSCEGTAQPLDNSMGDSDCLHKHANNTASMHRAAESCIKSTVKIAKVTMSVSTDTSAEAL
Beta-2 adrenergic receptor (Homo sapiens), sequence (P07550 whole entry, looked up): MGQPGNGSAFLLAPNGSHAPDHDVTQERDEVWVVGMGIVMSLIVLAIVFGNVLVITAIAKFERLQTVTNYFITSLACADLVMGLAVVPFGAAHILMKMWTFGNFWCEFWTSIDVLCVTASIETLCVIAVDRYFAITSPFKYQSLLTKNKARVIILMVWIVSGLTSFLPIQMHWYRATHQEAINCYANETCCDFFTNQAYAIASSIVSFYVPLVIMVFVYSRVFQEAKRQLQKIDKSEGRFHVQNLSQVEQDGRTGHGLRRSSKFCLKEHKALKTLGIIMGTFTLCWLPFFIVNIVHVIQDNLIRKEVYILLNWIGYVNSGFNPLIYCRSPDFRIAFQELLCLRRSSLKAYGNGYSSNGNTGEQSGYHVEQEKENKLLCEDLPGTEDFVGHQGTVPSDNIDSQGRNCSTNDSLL

Activity [1]: 104%
Activity [2]: Active
Activity [3]: 141%
SMILES: CC(C)C[C@H](NC(=O)[C@H](Cc1ccccc1)NC(=O)[C@H](CCCCN)NC(=O)[C@H](Cc1ccccc1)NC(=O)[C@H](CC(N)=O)NC(=O)[C@@H](NC(=O)[C@@H]1CCCN1)C(C)C)C(=O)N[C@@H](CO)C(=O)N[C@@H](Cc1cnc[nH]1)C(=O)O [HEMOPRESSIN]
